H69AR inhibit: growth inhibitors of human H69AR lung tumor cells. H69AR lung tumor viability, ATP luminescence, 72 h; stronger effect = lower value. viability, % at 10 µM. hit rate 6% among 85,000. AID 598;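 active = viability at or below 40%; inactive = viability above 40%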;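 also: multidrug resistant small cell line overexpressing MRP-1 efflux transporter; 100% = mean luminescence of untreated control wells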
HUVEC inhibit: blocks proliferation of human endothelial cells | HUVEC proliferation, CellTiter-Glo luminescence, 72 h; stronger effect = lower value | viability, % at 10 µM (by protocol) | hit rate 1.1% among 86,000 | AID 648;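 active = viability at or below 30%; inactive = viability above 30%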;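 also: 100% = median luminescence of DMSO-only cell control wells on each plate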
PTK2B oligo ant: blocks oligomerization of human Pyk2 in cells; Q14289; Q293 cells, Pyk2 FERM NanoBiT luminescence; stronger effect = lower value; z-score (the deposit names both 25 µM and 10 µM); hit rate 0.83% among 99,000;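 active = Z-score of -3 or lower, scaled per plate to the spread of control and sample wells; inactive = z-score above -3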;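 also: negative z-score means lost luminescence so less FERM oligomerization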
Target sequence (Q14289 whole entry, looked up): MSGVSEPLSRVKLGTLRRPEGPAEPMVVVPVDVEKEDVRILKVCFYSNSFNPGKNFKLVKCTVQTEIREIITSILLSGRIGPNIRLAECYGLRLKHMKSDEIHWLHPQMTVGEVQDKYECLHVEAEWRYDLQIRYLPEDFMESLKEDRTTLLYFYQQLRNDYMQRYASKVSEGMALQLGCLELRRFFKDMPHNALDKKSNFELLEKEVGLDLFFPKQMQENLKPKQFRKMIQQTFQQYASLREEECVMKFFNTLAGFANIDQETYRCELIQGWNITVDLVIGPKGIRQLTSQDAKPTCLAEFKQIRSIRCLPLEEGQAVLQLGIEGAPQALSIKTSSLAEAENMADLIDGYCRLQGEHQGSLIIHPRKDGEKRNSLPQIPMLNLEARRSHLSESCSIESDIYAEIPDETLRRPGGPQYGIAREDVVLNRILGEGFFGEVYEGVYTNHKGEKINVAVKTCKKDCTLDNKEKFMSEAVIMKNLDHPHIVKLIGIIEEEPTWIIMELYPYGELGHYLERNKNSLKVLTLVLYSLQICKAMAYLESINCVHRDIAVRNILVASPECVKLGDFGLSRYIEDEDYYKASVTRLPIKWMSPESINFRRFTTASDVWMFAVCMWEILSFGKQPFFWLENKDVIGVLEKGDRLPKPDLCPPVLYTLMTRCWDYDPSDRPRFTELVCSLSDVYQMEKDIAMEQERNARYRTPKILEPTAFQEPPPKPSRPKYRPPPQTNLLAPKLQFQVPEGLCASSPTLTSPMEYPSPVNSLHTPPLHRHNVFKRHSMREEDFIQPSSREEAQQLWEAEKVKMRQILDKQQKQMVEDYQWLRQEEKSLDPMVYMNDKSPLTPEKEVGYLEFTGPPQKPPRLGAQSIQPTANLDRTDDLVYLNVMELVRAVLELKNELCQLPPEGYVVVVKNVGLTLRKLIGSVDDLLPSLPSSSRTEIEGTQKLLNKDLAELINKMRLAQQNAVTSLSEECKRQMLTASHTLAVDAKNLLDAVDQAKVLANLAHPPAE
HCT116 PTEN-null: suppresses growth of cells with PTEN deletion; HCT116 PTEN-null viability, CellTiter-Glo, 60 h; stronger effect = lower value; hit rate 1.2% among 140,000; viability, % at 10 µM;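 active = viability at or below a set limit, 4 SD under the median of all tested compounds, cut at about 3.7% in these data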;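 also: PTEN knockout HCT116 line with beta catenin targeted HCT116 as companion control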
Lung fibro prol: blocks proliferation of human lung fibroblasts | viability, % at 10 µM | LL 47 human lung fibroblast viability, ATP luminescence; stronger effect = lower value | AID 719 | hit rate 1.1% among 85,000;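 active = viability at or below 50% in the single dose screen; inactive = viability above 50%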;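 also: compound exposure lasted 72 h before the ATP readout; 100% = median luminescence of untreated cell-only wells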
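Test system: LL 47 human lung fibroblasts; Quantity: 1,150 cells/well; Buffer or medium: IMEM plus 15% FBS; Dosing: tenfold compound dosing solution, DMSO at 0.1%; Timing: overnight cell rest, 72 h compound treatment at 37 °C; Detection: ATP-based CellTiter-Glo luminescent readout; Read-out basis: viability percentage against median untreated-cell control; Controls: cell-only wells, no compound.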
HCT116 bCat-KO: beta-catenin-lacking colon tumor cell growth suppression; viability, % at 10 µM; hit rate 1.5% among 140,000; HCT116 beta-catenin knockout viability, CellTiter-Glo, 60 h; stronger effect = lower value;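 active = viability at or under a set limit, the compound median less 4 SD, cut at about 6% in these data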;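 also: 0% = Hyamine 1622 control at 20 µM and 100% = untreated cell control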
The depositor's hits bear a star; / = no result given. Many of the other results were omitted from the sample, so hits are more common in it than they were.

SMILES	H69AR inhibit	HUVEC inhibit	PTK2B oligo ant	HCT116 PTEN-null	Lung fibro prol	HCT116 bCat-KO
CCOC(=O)c1oc2ccc(S(=O)(=O)n3nc(-c4ccc(OC)cc4)cc3N)cc2c1C	27*	74	/	26	79	21
CC1CCN(c2nc(Cl)nc(Nc3ccc([N+](=O)[O-])cc3)n2)CC1	/	/	/	13	/	2.2*
Clc1ccc2nc(NC3=NCN(CCN4CCOCC4)CN3)nc(-c3ccccc3)c2c1	59	76	/	/	62	/
CCc1cccc(CC)c1NC(=O)/C(C#N)=C/c1ccccc1C(F)(F)F	/	/	/	1.8*	/	1.5*
CC(=O)N1CCC(=NNC(=O)c2cccs2)CC1	/	/	/	101	/	102
COc1ccc2cc(C(c3nnnn3Cc3ccccc3)N3CCCCCC3)c(=O)[nH]c2c1 (stereo not given)	67	85	0.92	/	100	/
COCCNC(=O)C(C)OC(=O)c1cc2occc2n1C (stereo not given)	98	94	0.75	100	102	103
COc1ccc(C2C=C(c3ccccc3)Nc3nnnn32)cc1 (stereo not given)	97	108	0.16	87	96	88
COc1ccccc1C1CC(=O)Nc2cc3c(cc21)OCCO3 (stereo not given)	22*	46	-1.9	12	56	13
COC(=O)c1ccc(CNC(=O)COC(=O)C2CCC(C(C)(C)C)CC2)cc1 (stereo not given)	/	/	/	88	/	95
CCN(CC)CCNC(=O)c1c(C)n(-c2ccccc2)c2cc(Br)c(OC)cc12	25*	6.1*	-1.2	14	56	6
CC(C)=NOc1cc(NC(=O)CCl)cc([N+](=O)[O-])c1	/	/	/	3.0*	/	3.3*
O=[N+]([O-])c1cccnc1N1CCC(c2cc(-c3cccc(C(F)(F)F)c3)n[nH]2)CC1	34*	3.7*	-3.4*	49	101	65
NC(=O)c1ccsc1NC(=O)c1nc(-c2ccccc2)n(-c2ccccc2)n1	/	/	-4.4*	70	/	91
COc1ccc(-c2cc(C(=O)Nc3ccc(Cl)cc3Cl)c3ccccc3n2)cc1OC	/	/	/	6	/	5.4*
NC(=O)SCC(=O)Nc1ccc(Cl)c(Cl)c1	11*	65	2	1.4*	95	1.1*
CCOc1ccc2[nH]c(=O)c(CN(CCc3ccccc3)C(=O)N3CCCC3)cc2c1	/	/	-0.52	66	/	70
COCCN1CSC(=S)N(Cc2ccco2)C1	0.8*	70	0.81	41	82	25
CCn1c(=N)n(CC(O)COc2cccc(C)c2)c2ccccc21 (stereo not given)	76	87	2.6	40	72	32
Cc1c(C#N)c(N=CN(C)C)c(C(=O)c2ccccc2)n1-c1ccc(Br)cc1	20*	88	0.19	63	82	60
CC1=C/C(=N\OC(=O)/C=C/c2ccccc2)C(C)=CC1=O	/	/	1.9	52	/	47
CCOC(=O)C(Oc1ccc2c(-c3ccccc3)cc(=O)oc2c1)c1ccccc1 (stereo not given)	/	/	-1.6	73	/	72
Cc1nc(NCCc2ccc(S(N)(=O)=O)cc2)c2c3c(sc2n1)CCC3	/	/	0.88	86	/	84
O=C(CSc1nnc(Cc2cccs2)n1C1CCCCC1)N1CCCc2ccccc21	34*	71	-1.9	64	101	73
CCN(CC)c1ccc2cc(C(=O)Nc3cccnc3N3CCOCC3)c(=O)oc2c1	21*	60	/	/	64	/
SMILES	H69AR inhibit	HUVEC inhibit	PTK2B oligo ant	HCT116 PTEN-null	Lung fibro prol	HCT116 bCat-KO
N=C1S/C(=C\c2ccc(-c3cccc(Cl)c3)o2)C(=O)N1c1nccs1	/	/	-2.4	2.9*	/	5.4*
O=c1cc(Nc2ccc3c(c2)OCCO3)[nH]c(=O)n1-c1ccc(Br)cc1	37*	83	-1.1	46	95	28
CC(C)(C)c1cnnn1-c1ccc(C=O)cc1	98	96	0.33	83	100	82
O=C(Oc1cccc2cccnc12)c1cccc(N2C(=O)C3C4CCC(C4)C3C2=O)c1 (stereo not given)	/	/	/	2.1*	/	4.5*
OCCn1c(SC2CCCCC2)nc2ccccc21	93	81	1.8	83	100	99
COc1cccc(C2CC3(CC(C)(C)NC(=S)N3)Oc3cc(O)ccc32)c1 (stereo not given)	/	/	/	70	/	77
Cc1cc(Cl)ccc1Oc1nccc(N(C)C)c1C#N	/	/	-0.23	99	/	86
CCCCNc1ncnc2c1cnn2-c1ccccc1	13*	72	-1.5	23	68	15
O=C(O)CC(Cc1ccccc1)c1ccc2c(c1)OCO2 (stereo not given)	105	93	-0.19	84	103	88
COc1ccccc1NC(=S)N1CCC(c2nc3cc(C)c(C)cc3[nH]2)CC1	/	/	0.05	81	/	86
Cc1cc(N/N=C/c2ccc(O)cc2O)nc(-c2ccccc2O)n1	/	/	/	2.7*	/	5.9*
CCCCNS(=O)(=O)c1ccc2nc(SCC(=O)Nc3sccc3C#N)[nH]c2c1	21*	50	-3.7*	54	94	47
COCCCNC(=O)c1cc2c(=O)n(C)c3ccccc3c2n1C	24*	70	/	63	101	70
N#CCC(CNc1ncc(C(F)(F)F)cc1Cl)OC(=O)c1cccc([N+](=O)[O-])c1 (stereo not given)	/	/	-0.27	62	/	65
COc1ccc(CN2C(=O)/C(=C/c3ccncc3)SC2=S)cc1	/	/	/	2.0*	/	2.5*
CCOc1cccc2cc(-c3csc(NC(=O)CCC(=O)N4CCC(C)CC4)n3)c(=O)oc12	18*	28*	-1.5	79	22*	73
CCOC(=O)c1c(CSC(=N)N)n(-c2ccc(Br)cc2)c2cc(Br)c(OC(C)=O)cc12	/	/	/	1.6*	/	1.3*
CCc1ccc(OCC(=O)N2CCN=C2c2ccccc2)cc1	105	107	-0.42	82	102	86
O=C(CSc1nnc(-c2cccs2)o1)Nc1cccc(S(=O)(=O)N2CCCCC2)c1	/	/	/	96	/	94
CCN(CC)c1ccc(C(=S)N2CCN(c3ccccc3)CC2)cc1	89	84	-0.25	86	93	95
C1=C(c2ccc(-c3ccccc3)cc2)Nc2ncnn2C1c1ccco1 (stereo not given)	18*	82	-1.6	84	102	84
FC(F)(F)c1cc(-c2ccco2)nc(N2CCN(c3ccccc3)CC2)n1	70	97	0.1	76	90	84
CCCc1nnc(NC(=O)c2ccc(N3C(=O)C4C5C=CC(C5)C4C3=O)cc2)s1 (stereo not given)	99	104	-3.2*	105	108	104
Clc1ccc(OCc2nnc3n2N=C(c2ccc4c(c2)OCCO4)CS3)c(Cl)c1	38*	77	-1.1	27	87	27
Cc1ccc(NS(=O)(=O)c2ccc(OCC(=O)N3CCOCC3)cc2)cc1	97	97	0.56	99	103	100
CCOc1cc(C2C(C(=O)OC)=C(C)N=C3SC(C)C(=O)N32)ccc1OC(C)=O (stereo not given)	103	89	-0.34	99	90	91
Cc1ccc(C(NC(=O)N2CCOCC2)=C(Cl)Cl)cc1F	8.7*	103	0.48	1.4*	92	3.4*
